Experimental data gathered from unrelated publications.
Each line is one published result; the experiments were not run side by side.
Effect on: cell growth or viability

SMILES | cell line | method | time | IC50
CCCn1cnc2ccc(-c3ccc(N4CCC(C)CC4=O)nc3)cc2c1=O (centres unmarked) | NCI-H1975 | CCK-8 | 72 h | > 10 µM
COc1cc(C2C3=C(COC3=O)N(CCO)c3cc4c(cc32)CCC4)cc(OC)c1OC (centres unmarked) | HEK293 | ATP luminescence | 48 h | 1.55 µM
Cc1cccc(NC(=O)Nc2ccc(-c3ccc4ncn(Cc5ccccc5)c(=O)c4c3)cn2)c1 | NCI-H1975 | CCK-8 | 72 h | > 10 µM
O=C(NCc1ccccc1)Nc1nc2cc(-c3ccc4ncn(Cc5ccccc5)c(=O)c4c3)ccc2s1 | NCI-H1975 | MTT | 72 h | > 20 µM
CCCCn1cnc2ccc(-c3ccc(NC(=O)NCCC)nc3)cc2c1=O | NCI-H1975 | CCK-8 | 72 h | 8.75 µM
CCOc1ccc(Nc2c3c(nc4ccccc24)CCC3)cc1 | HEK293 | resazurin | 72 h | 18.1 µM
CCCCC(=O)Nc1ccc(-c2ccc3ncn(CCC)c(=O)c3c2)cc1F | NCI-H1975 | CCK-8 | 72 h | 1.68 µM
O=C(Nc1ccc(F)cc1)Nc1nc2cc(-c3ccc4ncn(CC(=O)N5CCOCC5)c(=O)c4c3)ccc2s1 | NCI-H1975 | MTT | 72 h | > 20 µM
COC[C@H](NC(=O)c1ccn(S(C)(=O)=O)c1)C(=O)Nc1nc(-c2cccc(N3C[C@@H](C)O[C@@H](C)C3)n2)cs1 | HCC515 | ATP luminescence | 7 days | 0.119 µM
Nc1ccn([C@@H]2O[C@H](CO)[C@@H](O)C2(F)F)c(=O)n1 | HEK293 | MTT | 48 h | 17.4 µg/mL
COc1ccc(NC(=O)Nc2nc3cc(-c4ccc5ncn(CCN6CCOCC6)c(=O)c5c4)ccc3s2)cc1 | NCI-H1975 | MTT | 72 h | > 20 µM
COc1cccc2c1C(=O)c1c(O)c3c(c(O)c1C2=O)C[C@@](O)(C(=O)CO)C[C@@H]3O[C@H]1C[C@H](N)[C@H](O)[C@H](C)O1 | Pfeiffer | – | 96 h | 0.0907 µM
O=C(Nc1ccc(Cl)cc1)Nc1nc2cc(-c3ccc4ncn(Cc5ccccc5)c(=O)c4c3)ccc2s1 | NCI-H1975 | MTT | 72 h | > 20 µM
O=C(Nc1ccc(-c2ccc3ncn(Cc4ccc5c(c4)OCO5)c(=O)c3c2)cn1)c1ccccc1 | NCI-H1975 | CCK-8 | 72 h | > 10 µM
O=C(Nc1ccc(F)cc1)Nc1nc2cc(-c3ccc4ncn(CCC5CCCCC5)c(=O)c4c3)ccc2s1 | NCI-H1975 | MTT | 72 h | 5.97 µM
CCCCCC(=O)Nc1ccc(-c2ccc3ncn(CCC)c(=O)c3c2)cn1 | NCI-H1975 | CCK-8 | 72 h | 0.074 µM
Cc1ncsc1-c1ccc(CNC(=O)[C@@H]2C[C@@H](O)CN2C(=O)[C@@H](NC(=O)C2(F)CC2)C(C)(C)C)c(OCCOc2ccc(CN3CCN(c4cc(-c5ccccc5O)nnc4N)CC3)cc2)c1 | HCC515 | ATP luminescence | 7 days | 0.261 µM
Nc1cccc2c1C(=O)N(C1CCC(=O)NC1=O)C2=O (centres unmarked) | TMD8 | CCK-8 | 7 days | > 20 µM
O=C(Nc1ccc(F)cc1)Nc1nc2cc(-c3ccc4ncn(CCN5CCOCC5)c(=O)c4c3)ccc2s1 | NCI-H1975 | MTT | 72 h | 4.31 µM
COc1ccc(C[C@H](N)C(=O)N[C@H]2[C@@H](O)[C@H](n3cnc4c(N(C)C)ncnc43)O[C@@H]2CO)cc1 | HEK293 | resazurin | 72 h | 0.72 µM
